ChEMBL document CHEMBL1153905, “Functionalized 3-benzylidene-indolin-2-ones: inducers of NAD(P)H-quinone oxidoreductase 1 (NQO1) with antiproliferative activity” (Bioorg Med Chem, 2009)
pIC50: −log10 of the molar value.

What was measured:
HCT-116 [1] = assay: Antiproliferative activity against human HCT116 cells after 72 hrs by MTT assay; assay type: functional, cell-based; conditions: HCT-116, 72 h
In short: (§1)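 Cells seeded at 10,000 (MCF7), 4000 (HCT116) or 5000 (CCL186) per well and grown 24 h; MCF7 and CCL186 in EMEM with pyruvate, glutamine, 10% FBS; HCT116 in McCoy's 5A with 10% FBS. Compounds from DMSO stocks (≤1% DMSO final), 72 h exposure; MTT 0.5 mg/ml for 3 h, formazan in DMSO read at 590 nm. IC50 from sigmoidal survival curve, three separate occasions.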

MCF7 [2] = assay: Antiproliferative activity against human MCF7 cells after 72 hrs by MTT assay; assay type: functional, cell-based; conditions: MCF7, 72 h; in short: as §1
[3] = Antiproliferative activity against human CCL186 cells after 72 hrs by MTT assay; assay type: cell-based; conditions: CCL186, 72 h; in short: as §1
MCF7 [4] = assay: Selectivity ratio of IC50 for human CCL186 cells to IC50 for human MCF7 cells
In short: (§2)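 MTT assay. MCF7 and CCL186 cells were grown in EMEM/10% FBS, HCT116 in McCoy's 5A/10% FBS. Seeding was 10,000 (MCF7), 4000 (HCT116) and 5000 (CCL186) cells per well, 24 h. Compound exposure was 72 h, DMSO ≤1% final. MTT 0.5 mg/ml for 3 h, formazan dissolved in DMSO, A590. IC50 came from sigmoidal survival curves, with 3 separate occasions per concentration. Ratio = IC50 CCL186 / IC50 of the cancer line.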

[5] = Selectivity ratio of IC50 for human CCL186 cells to IC50 for human HCT116 cells; assay type: ADME, cell-based, HCT-116; conditions: CCL186 cells and HCT116 cells, read-out: Ratio IC50; in short: as §2
HCT-116 [6] = assay: Cell cycle arrest in human HCT116 cells released from G1 block assessed as accumulation at sub G1 phase at 10 uM after 24 hrs by flow cytometry; assay type: functional
HCT-116 [7] = assay: Cell cycle arrest in human HCT116 cells released from G2 block assessed as accumulation at sub G1 phase at 10 uM after 24 hrs by flow cytometry; assay type: functional
HCT-116 [8] = assay: Cell cycle arrest in human HCT116 cells released from G1 block assessed as accumulation at G1 phase at 10 uM after 24 hrs by flow cytometry; assay type: functional
HCT-116 [9] = assay: Cell cycle arrest in human HCT116 cells released from G2 block assessed as accumulation at G1 phase at 10 uM after 24 hrs by flow cytometry; assay type: functional
HCT-116 [10] = assay: Cell cycle arrest in human HCT116 cells released from G1 block assessed as accumulation at S phase at 10 uM after 24 hrs by flow cytometry; assay type: functional
HCT-116 [11] = assay: Cell cycle arrest in human HCT116 cells released from G2 block assessed as accumulation at S phase at 10 uM after 24 hrs by flow cytometry; assay type: functional
HCT-116 [12] = assay: Cell cycle arrest in human HCT116 cells released from G1 block assessed as accumulation at G2/M phase at 10 uM after 24 hrs by flow cytometry; assay type: functional
HCT-116 [13] = assay: Cell cycle arrest in human HCT116 cells released from G2 block assessed as accumulation at G2/M phase at 10 uM after 24 hrs by flow cytometry; assay type: functional
[14] = Cytotoxicity against mouse Hepa-1c1c7 cells after 48 hrs by MTT assay; assay type: cell-based; conditions: hepa-1c1c7, 48 h
In short: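 Murine hepatoma cells in α-MEM with 10% heat- and charcoal-treated fetal calf serum, passages 6–17; MTT read-out as for the cancer lines but with 48 h compound exposure. Highest concentration tested 25 µM. IC50 from survival-versus-concentration curve; mean and SD, n = 3.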

HCT-116 [15] = assay: Cell cycle arrest in human HCT116 cells released from G1 block assessed as accumulation at sub G1 phase at 5 uM after 24 hrs by flow cytometry; assay type: functional
HCT-116 [16] = assay: Cell cycle arrest in human HCT116 cells released from G2 block assessed as accumulation at sub G1 phase at 5 uM after 24 hrs by flow cytometry; assay type: functional
HCT-116 [17] = assay: Cell cycle arrest in human HCT116 cells released from G1 block assessed as accumulation at G1 phase at 5 uM after 24 hrs by flow cytometry; assay type: functional
HCT-116 [18] = assay: Cell cycle arrest in human HCT116 cells released from G2 block assessed as accumulation at G1 phase at 5 uM after 24 hrs by flow cytometry; assay type: functional
HCT-116 [19] = assay: Cell cycle arrest in human HCT116 cells released from G1 block assessed as accumulation at S phase at 5 uM after 24 hrs by flow cytometry; assay type: functional
HCT-116 [20] = assay: Cell cycle arrest in human HCT116 cells released from G2 block assessed as accumulation at S phase at 5 uM after 24 hrs by flow cytometry; assay type: functional
HCT-116 [21] = assay: Cell cycle arrest in human HCT116 cells released from G1 block assessed as accumulation at G2/M phase at 5 uM after 24 hrs by flow cytometry; assay type: functional
HCT-116 [22] = assay: Cell cycle arrest in human HCT116 cells released from G2 block assessed as accumulation at G2/M phase at 5 uM after 24 hrs by flow cytometry; assay type: functional
CYP1A1 = molecular target: T1, CYP1A1 (Mus musculus, UniProt P00184); assay: Induction of CYP1A1 activity in mouse Hepa-1c1c7 cells assessed as induction ratio at 0.5 uM after 48 hrs by EROD assay relative to control; assay type: ADME, cell-based
T1 sequence (P00184 whole entry): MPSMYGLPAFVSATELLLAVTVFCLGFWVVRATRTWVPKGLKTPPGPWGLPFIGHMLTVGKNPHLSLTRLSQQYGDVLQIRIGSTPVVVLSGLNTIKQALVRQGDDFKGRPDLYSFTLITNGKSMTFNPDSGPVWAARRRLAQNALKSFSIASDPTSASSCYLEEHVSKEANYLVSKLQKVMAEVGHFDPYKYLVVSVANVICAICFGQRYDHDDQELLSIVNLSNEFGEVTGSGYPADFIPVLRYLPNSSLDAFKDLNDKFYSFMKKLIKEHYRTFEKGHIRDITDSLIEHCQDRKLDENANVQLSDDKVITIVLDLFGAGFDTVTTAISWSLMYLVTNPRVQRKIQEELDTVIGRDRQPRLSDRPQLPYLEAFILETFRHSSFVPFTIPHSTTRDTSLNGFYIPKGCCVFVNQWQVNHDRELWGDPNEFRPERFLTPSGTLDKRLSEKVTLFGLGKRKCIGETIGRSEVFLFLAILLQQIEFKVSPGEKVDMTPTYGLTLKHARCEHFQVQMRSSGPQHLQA
In short: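 About 10,000 Hepa1c1c7 cells/well cultured 24 h, then compound (0.5% DMSO final) for 48 h, at roughly 4 × the concentration doubling NQO1 activity. After PBS wash, cells given 5 µM 7-ethoxyresorufin plus 2 mM salicylamide, 37 °C, 40 min; resorufin fluorescence ex 530/em 590 nm, corrected for compound fluorescence. Ratio = (treated − blank)/(DMSO control − blank); mean ± SD, n = 3.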

[23] = molecular target: NAD(P)H dehydrogenase [quinone] 1 (Mus musculus) (UniProt Q64669); assay: Induction of NQO1 activity in mouse Hepa-1c1c7 cells assessed as induction ratio at 0.5 uM after 48 hrs by MTT assay relative to control; assay type: cell-based
In short: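 Hepa1c1c7 cells, 10,000 per well, 24 h, were then treated 48 h (DMSO ≤0.5%). Digitonin/EDTA lysates were assayed for menadione-dependent MTT-formazan formation using a G6P/G6PDH NADPH-generating mix with FAD at pH 7.4. The reaction ran 5 min, was stopped with dicoumarol, and read at A590. Degree of induction = (A test − blank)/(A control − blank). Ratios were read off the induction–concentration plot at the EROD test concentration.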

HCT-116 [24] = assay: Cell cycle arrest in human HCT116 cells released from G1 block assessed as accumulation at sub G1 phase at 30 uM after 24 hrs by flow cytometry; assay type: functional
HCT-116 [25] = assay: Cell cycle arrest in human HCT116 cells released from G2 block assessed as accumulation at sub G1 phase at 30 uM after 24 hrs by flow cytometry; assay type: functional
HCT-116 [26] = assay: Cell cycle arrest in human HCT116 cells released from G1 block assessed as accumulation at G1 phase at 30 uM after 24 hrs by flow cytometry; assay type: functional
HCT-116 [27] = assay: Cell cycle arrest in human HCT116 cells released from G2 block assessed as accumulation at G1 phase at 30 uM after 24 hrs by flow cytometry; assay type: functional
HCT-116 [28] = assay: Cell cycle arrest in human HCT116 cells released from G1 block assessed as accumulation at S phase at 30 uM after 24 hrs by flow cytometry; assay type: functional
HCT-116 [29] = assay: Cell cycle arrest in human HCT116 cells released from G2 block assessed as accumulation at S phase at 30 uM after 24 hrs by flow cytometry; assay type: functional
HCT-116 [30] = assay: Cell cycle arrest in human HCT116 cells released from G1 block assessed as accumulation at G2/M phase at 30 uM after 24 hrs by flow cytometry; assay type: functional
HCT-116 [31] = assay: Cell cycle arrest in human HCT116 cells released from G2 block assessed as accumulation at G2/M phase at 30 uM after 24 hrs by flow cytometry; assay type: functional

NAD(P)H dehydrogenase [quinone] 1 (Mus musculus), sequence (Q64669 whole entry): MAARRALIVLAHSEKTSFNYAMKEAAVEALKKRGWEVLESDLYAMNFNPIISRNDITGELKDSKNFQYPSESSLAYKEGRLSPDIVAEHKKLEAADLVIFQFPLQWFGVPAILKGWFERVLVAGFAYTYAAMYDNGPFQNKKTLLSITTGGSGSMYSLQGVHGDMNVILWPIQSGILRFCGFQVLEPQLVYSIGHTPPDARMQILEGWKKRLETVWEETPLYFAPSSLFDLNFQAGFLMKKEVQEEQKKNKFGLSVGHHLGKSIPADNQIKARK

Molecule `COc1cccc(OC)c1/C=C1/C(=O)Nc2ccccc21` has a pIC50 (HCT-116 [1]) of 5.32, a pIC50 (MCF7 [2]) of 5.21 and a pIC50 [3] of 4.75. The “Ratio IC50” value (MCF7 [4]) was 3.7, the selectivity ratio [5] was 2.9 and the Activity (HCT-116 [6]) was 3.52%. It also gave an Activity (HCT-116 [7]) of 9.51%, an Activity (HCT-116 [8]) of 20.86% and an Activity (HCT-116 [9]) of 32.97%. It also gave an Activity (HCT-116 [10]) of 16%, an Activity (HCT-116 [11]) of 12.42% and an Activity (HCT-116 [12]) of 59.63%. It also gave an Activity (HCT-116 [13]) of 44.99% and an IC50 [14] of 13.9 µM.

`COc1ccc(/C=C2/C(=O)Nc3ccccc32)c(OC)c1` gave a pIC50 (HCT-116 [1]) of 5.06, a pIC50 (MCF7 [2]) of 5.48 and a pIC50 [3] of 5.24. The “Ratio IC50” value (MCF7 [4]) was 0.7, the selectivity ratio [5] was 1.8 and the Activity (HCT-116 [15]) was 2.64%. It also gave an Activity (HCT-116 [16]) of 12.49%, an Activity (HCT-116 [17]) of 26.14% and an Activity (HCT-116 [18]) of 34.66%. The Activity (HCT-116 [19]) was 12.37%, the Activity (HCT-116 [20]) was 13.43% and the Activity (HCT-116 [21]) was 58.82%. The Activity (HCT-116 [22]) was 39.43% and the IC50 [14] was 11.1 µM.

`COc1ccc2c(c1)NC(=O)/C2=C/c1cccc(C(F)(F)F)c1` showed a fold induction at 48 h, 0.5 µM (CYP1A1) of 1.36, a pIC50 (HCT-116 [1]) of 5.72 and a pIC50 (MCF7 [2]) of 5.42. For the same molecule, the pIC50 [3] was 5.27, the “Ratio IC50” value (MCF7 [4]) was 2.8 and the selectivity ratio [5] was 1.4. It also gave an Activity (HCT-116 [15]) of 4.39%, an Activity (HCT-116 [16]) of 20.69% and an Activity (HCT-116 [17]) of 17.5%. The Activity (HCT-116 [18]) was 30.55%, the Activity (HCT-116 [19]) was 19.12% and the Activity (HCT-116 [20]) was 17.96%. The Activity (HCT-116 [21]) was 59.16%, the Activity (HCT-116 [22]) was 31.58% and the IC50 [14] was 2.6 µM. The Ratio [23] was 4.22.

Molecule `O=C1Nc2ccccc2/C1=C\c1cccc2ccccc12` has a pIC50 (HCT-116 [1]) of 5.41, a pIC50 (MCF7 [2]) of 4.71 and a pIC50 [3] of 4.60. For the same molecule, the “Ratio IC50” value (MCF7 [4]) was 6.4, the selectivity ratio [5] was 1.3 and the Activity (HCT-116 [24]) was 2.96%. For the same molecule, the Activity (HCT-116 [25]) was 5.68%, the Activity (HCT-116 [26]) was 32.69% and the Activity (HCT-116 [27]) was 51.32%. For the same molecule, the Activity (HCT-116 [28]) was 26.91%, the Activity (HCT-116 [29]) was 14.61% and the Activity (HCT-116 [30]) was 38.42%. The IC50 [14] was 18.6 µM and the Activity (HCT-116 [31]) was 28.26%.
